In ChEMBL document CHEMBL1148177, “Starfish saponins, Part 50. Steroidal glycosides from the Okinawan starfish Nardoa tuberculata” (1993):
Active and inactive are the calls of the source. No cut-off for these calls is given here.

Key:
Sphaerechinus granularis [1] = test: Inhibition of sea urchin egg fertilization after 10 mins; format: functional
Procedure, shortened: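 Sphaerechinus granularis eggs, each experiment using eggs from a single female, about 50,000 eggs/ml. Eggs were treated 10 min with compound in MeOH-H2O (20:80), diluted five-fold with filtered sea water and fertilized. Controls were handled the same way. Cleavage was checked by light microscopy in vivo at 10 min and 2 h. Values are given as LD50 (M).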

Sphaerechinus granularis [2] = test: Inhibition of sea urchin egg fertilization at <10 uM after 10 mins
Cladosporium cucumerinum = test: Antifungal activity against Cladosporium cucumerinum; format: functional
Procedure, shortened: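 Direct bioautography on TLC: samples spotted on TLC plates, then sprayed with a suspension of Cladosporium cucumerinum. Activity is recorded as the minimum inhibition dose in μg spotted.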

Compound	LD50 (Sphaerechinus granularis [1])	Activity (Sphaerechinus granularis [2])	MIC (Cladosporium cucumerinum) [µg]
CC(C)[C@@H](O)CC[C@@H](C)[C@H]1C[C@@H](O)[C@@H]2[C@]1(C)CC[C@@H]1[C@@]3(C)CC[C@H](O)[C@H](O)[C@@H]3[C@@H](O)C[C@]12O	1 ×10⁻⁶ M	–	–
CC(C)[C@@H](O)CC[C@@H](C)[C@H]1C[C@@H](O)[C@@H]2[C@]1(C)CC[C@@H]1[C@@]3(C)CC[C@H](O)C[C@@H]3[C@@H](O)C[C@]12O	–	inactive	3
CO[C@H]1[C@H](O[C@H]2[C@H](OCC[C@@H](CC[C@@H](C)[C@H]3[C@@H](O)[C@@H](O)[C@@H]4[C@]3(C)CC[C@@H]3[C@@]5(C)CC[C@H](O)[C@H](O)[C@@H]5[C@@H](O)C[C@]34O)C(C)C)OC[C@@H](O)[C@@H]2O)OC[C@@H](O)[C@@H]1O [HALITYLOSIDE A]	1 ×10⁻⁵ M	–	40
CO[C@H]1[C@H](O[C@H]2[C@H](OCC[C@@H](CC[C@@H](C)[C@H]3[C@@H](O)[C@@H](O)[C@@H]4[C@]3(C)CC[C@@H]3[C@@]5(C)CC[C@H](O)C[C@@H]5[C@@H](O)C[C@]34O)C(C)C)OC[C@@H](O)[C@@H]2O)OC[C@@H](O)[C@@H]1O [HALITYLOSIDE B]	1 ×10⁻⁵ M	–	–
CO[C@H]1[C@H](O[C@H]2[C@H](O[C@@H](CC[C@@H](C)[C@H]3C[C@@H](O)[C@@H]4[C@]3(C)CC[C@@H]3[C@@]5(C)CC[C@H](O)[C@H](O)[C@@H]5[C@@H](O)C[C@]34O)C(C)C)O[C@@H](CO)[C@@H]2O)OC[C@@H](OC)[C@@H]1O [HALITYLOSIDE D]	1 ×10⁻⁶ M	–	–
CO[C@H]1[C@H](O[C@H]2[C@H](O[C@@H](CC[C@@H](C)[C@H]3C[C@@H](O)[C@@H]4[C@]3(C)CC[C@@H]3[C@@]5(C)CC[C@H](O)C[C@@H]5[C@@H](O)C[C@]34O)C(C)C)O[C@@H](CO)[C@@H]2O)OC[C@@H](OC)[C@@H]1O [HALITYLOSIDE E]	1 ×10⁻⁷ M	–	10
CO[C@H]1[C@H](O[C@H]2[C@H](O[C@@H](CC[C@@H](C)[C@H]3C[C@@H](O)[C@@H]4[C@]3(C)CC[C@@H]3[C@@]5(C)CC[C@H](O)C[C@@H]5[C@H](O)C[C@]34O)C(C)C)O[C@@H](CO)[C@@H]2O)OC[C@@H](OC)[C@@H]1O [HALITYLOSIDE F]	1 ×10⁻⁶ M	–	5
